Numbered stars: 1 amine (or outer) side, 2 acyl side, 3 side chain; on linkers, the order of the positions; unused ones are H or OH. Square brackets hold non-standard residues; d marks the D form. Peptide text beside a SMILES is read from it. * marks the point of attachment. ξ: configuration not given here. Sta(3ξ) = CC(C)C[C@H](N[*:1])C(O)CC(=O)[*:2]; X4 = CC(C)C[C@H](N*)C(O)C[C@H](C(N)=O)C(C)C; X5 = CC(C)C[C@@H](CN[C@H](C(N)=O)C(C)C)N*; X1 = CC(C)CC(N[*:1])C(O)CC(=O)[*:2]; X3 = CC(C)CC(N[*:1])C(O)C(=O)[*:2]; Ile(3ξ) = CCC(C)[C@H](N)C(=O)O; X2 = CC(C)CC(N*)C(O)CC(N)=O; Cbz = O=C(OCc1ccccc1)*; Boc = CC(C)(C)OC(=O)*; For = O=C*
Target: T1, Renin (Homo sapiens, UniProt P00797)
T1 sequence (P00797 whole entry): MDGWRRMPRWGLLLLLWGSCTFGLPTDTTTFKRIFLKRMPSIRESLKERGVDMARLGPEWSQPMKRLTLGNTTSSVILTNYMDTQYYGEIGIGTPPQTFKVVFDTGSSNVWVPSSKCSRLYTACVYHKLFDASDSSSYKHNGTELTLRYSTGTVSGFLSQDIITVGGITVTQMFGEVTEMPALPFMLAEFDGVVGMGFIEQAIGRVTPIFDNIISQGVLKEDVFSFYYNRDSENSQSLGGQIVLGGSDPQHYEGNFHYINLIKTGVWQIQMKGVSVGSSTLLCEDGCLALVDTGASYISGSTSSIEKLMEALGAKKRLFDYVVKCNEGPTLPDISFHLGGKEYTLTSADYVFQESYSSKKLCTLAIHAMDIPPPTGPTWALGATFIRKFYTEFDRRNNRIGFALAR
Assay: In vitro inhibitory activity against human plasma renin
Format: cell-free
Outline: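 Reconstituted lyophilized human plasma with 0.1% EDTA, plus PMSF and maleate buffer (pH 6.0). Inhibitor added in 1.0% Tween 80/water vehicle. Angiotensin I generated for 90 min at 37 °C and measured by RIA.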

**Q.** Which IC50 does the source give for `CC[C@H](C)[C@H](NC(=O)[C@@H](C[C@H](O)[C@H](CC(C)C)NC(=O)[C@H](Cc1c[nH]cn1)N(C)C(=O)[C@H](Cc1ccccc1)NC(=O)[C@@H]1CCCN1C(=O)OC(C)(C)C)C(C)C)C(=O)NCc1ccccn1` here?
**A.** The IC50 was 0.11 nM.

**Q.** `CC(=O)N[C@H](Cc1c[nH]c2ccccc12)C(=O)N1CCC[C@H]1C(=O)N[C@@H](Cc1ccccc1)C(=O)N[C@@H](Cc1c[nH]cn1)C(=O)N[C@@H](Cc1ccccc1)C(=O)N[C@@H](Cc1ccccc1)C(=O)N[C@H](C(=O)N[C@@H](Cc1cn(C=O)c2ccccc12)C(N)=O)C(C)C` was tested. Which IC50 did it give?
**A.** The IC50 was 5000 nM.

**Q.** Which IC50 does the source give for `CC(=O)N[C@@H](Cc1cn(C=O)c2ccccc12)C(=O)N1CCC[C@H]1C(=O)N[C@@H](Cc1ccccc1)C(=O)N[C@@H](Cc1cnc[nH]1)C(=O)N[C@@H](Cc1ccccc1)C(=O)N[C@@H](Cc1ccccc1)C(=O)N[C@H](C(=O)N[C@@H](Cc1cn(C=O)c2ccccc12)C(N)=O)C(C)C` here?
**A.** The IC50 was 500 nM.

**Q.** `CC[C@H](C)[C@H](NC(=O)CC(O)[C@H](CC(C)C)NC(=O)[C@H](Cc1c[nH]cn1)NC(=O)[C@H](Cc1ccccc1)NC(=O)[C@@H]1CCCN1C(=O)[C@@H](Cc1cn(C=O)c2ccccc12)NC(C)=O)C(N)=O` (some centres undefined) was tested. Which IC50 did it give?
**A.** Its IC50 is 14 nM.

**Q.** Which IC50 does the source give for `CC[C@H](C)[C@H](NC(=O)[C@@H](NC[C@H](CC(C)C)NC(=O)[C@H](Cc1c[nH]cn1)NC(=O)[C@H](Cc1ccccc1)NC(=O)[C@@H]1CCCN1C(=O)[C@H](Cc1c[nH]cn1)NC(=O)[C@@H]1CCCN1)C(C)C)C(=O)N[C@@H](Cc1c[nH]cn1)C(=O)N[C@@H](CCCCN)C(=O)O` here?
**A.** The IC50 was 10 nM.

**Q.** Which IC50 does the source give for `CC[C@H](C)[C@H](NC(=O)CC(O)[C@H](CC(C)C)NC(=O)[C@H](Cc1cnc[nH]1)NC(=O)[C@H](Cc1ccccc1)NC(=O)[C@@H]1CCCN1C(=O)[C@H](Cc1cn(C=O)c2ccccc12)NC(C)=O)C(N)=O` (some centres undefined) here?
**A.** Its IC50 is 0.1 nM.

**Q.** Which IC50 does the source give for `CC(=O)N[C@H](Cc1c[nH]cn1)C(=O)N1CCC[C@H]1C(=O)N[C@@H](Cc1ccccc1)C(=O)N[C@@H](Cc1ccccc1)C(=O)N[C@H](C(=O)N[C@@H](Cc1cn(C=O)c2ccccc12)C(N)=O)C(C)C` here?
**A.** Its IC50 is roughly 100000 nM.

**Q.** For `CC(=O)N[C@H](Cc1cn(C=O)c2ccccc12)C(=O)N1CCC[C@H]1C(=O)N[C@@H](Cc1ccccc1)C(=O)N[C@@H](Cc1cnc[nH]1)C(=O)N[C@@H](Cc1ccccc1)C(=O)N[C@@H](Cc1ccccc1)C(=O)N[C@H](C(=O)N[C@@H](Cc1cn(C=O)c2ccccc12)C(N)=O)C(C)C`, which IC50 is on record?
**A.** Its IC50 is greater than 100000 nM.

**Q.** How did the IC50 turn out when `CC(=O)N[C@@H](Cc1c[nH]cn1)C(=O)N[C@@H](Cc1ccccc1)C(=O)N[C@@H](Cc1cn(C=O)c2ccccc12)C(=O)N[C@@H](Cc1ccccc1)C(=O)N[C@@H](Cc1ccccc1)C(=O)N[C@H](C(=O)N[C@@H](Cc1cn(C=O)c2ccccc12)C(N)=O)C(C)C` (Ac-HFW(For)FFVW(For)-NH2) was run?
**A.** The IC50 was greater than 100000 nM.

**Q.** Which IC50 does the source give for `CC(=O)N[C@@H](Cc1cnc[nH]1)C(=O)N1CCC[C@H]1C(=O)N[C@@H](Cc1ccccc1)C(=O)N[C@@H](Cc1cnc[nH]1)C(=O)N[C@@H](Cc1ccccc1)C(=O)N[C@@H](Cc1ccccc1)C(=O)N[C@H](C(=O)N[C@@H](Cc1cn(C=O)c2ccccc12)C(N)=O)C(C)C` (Ac-HPFHFFVW(For)-NH2) here?
**A.** The IC50 was 8300 nM.

**Q.** For `CC[C@H](C)[C@H](NC(=O)CC(O)[C@H](CC(C)C)NC(=O)[C@H](Cc1cnc[nH]1)NC(=O)[C@H](Cc1ccccc1)NC(=O)[C@@H]1CCCN1C(=O)[C@H](Cc1cnc[nH]1)NC(C)=O)C(N)=O` (some centres undefined) (Ac-HPFH[Sta(3ξ)]I-NH2), which IC50 is on record?
**A.** The IC50 was 6.8 nM.

**Q.** Which IC50 does the source give for `CC(=O)N[C@@H](Cc1cn(C=O)c2ccccc12)C(=O)NCC(=O)N[C@@H](Cc1ccccc1)C(=O)N[C@@H](Cc1cnc[nH]1)C(=O)N[C@@H](Cc1ccccc1)C(=O)N[C@@H](Cc1ccccc1)C(=O)N[C@H](C(=O)N[C@@H](Cc1cn(C=O)c2ccccc12)C(N)=O)C(C)C` (Ac-W(For)GFHFFVW(For)-NH2) here?
**A.** Its IC50 is greater than 100000 nM.

**Q.** With `CC(=O)N[C@@H](Cc1cn(C=O)c2ccccc12)C(=O)N1CCC[C@H]1C(=O)N[C@@H](Cc1ccccc1)C(=O)N[C@@H](Cc1cnc[nH]1)C(=O)NC(CC(C)C)C(O)CC(N)=O` (some centres undefined) (Ac-W(For)PFH-X2) as the molecule, how does the IC50 read?
**A.** Its IC50 is 3.8 nM.

**Q.** How did the IC50 turn out when `CC(=O)N[C@@H](Cc1cn(C=O)c2ccccc12)C(=O)N1CCC[C@H]1C(=O)N[C@@H](Cc1ccccc1)C(=O)N[C@@H](Cc1c[nH]cn1)C(=O)N[C@@H](CC(C)C)C(O)C[C@H](C(N)=O)C(C)C` (some centres undefined) (Ac-W(For)PFH-X4) was run?
**A.** Its IC50 is 0.31 nM.

**Q.** `CC(=O)N[C@@H](Cc1cn(C=O)c2ccccc12)C(=O)N1CCC[C@H]1C(=O)N[C@@H](Cc1ccccc1)C(=O)N[C@@H](Cc1c[nH]cn1)C(=O)N[C@H](CN[C@H](C(N)=O)C(C)C)CC(C)C` (Ac-W(For)PFH-X5) was tested. Which IC50 did it give?
**A.** The IC50 was 21 nM.

**Q.** For `CC(=O)N[C@@H](Cc1cn(C=O)c2ccccc12)C(=O)N1CCC[C@H]1C(=O)N[C@@H](Cc1ccccc1)C(=O)N[C@@H](Cc1c[nH]cn1)C(=O)N[C@@H](Cc1ccccc1)C(=O)N[C@@H](Cc1ccccc1)C(N)=O` (Ac-W(For)PFHFF-NH2), which IC50 is on record?
**A.** The IC50 was greater than 100000 nM.

**Q.** `CC(=O)N[C@@H](Cc1cn(C=O)c2ccccc12)C(=O)N1CCC[C@H]1C(=O)N[C@@H](Cc1ccccc1)C(=O)N[C@@H](Cc1cnc[nH]1)C(=O)N[C@@H](Cc1ccccc1)C(=O)N[C@@H](Cc1ccccc1)C(=O)N[C@H](C(N)=O)C(C)C` (Ac-W(For)PFHFFV-NH2) was tested. Which IC50 did it give?
**A.** Its IC50 is 2100 nM.

**Q.** With `CC(=O)N[C@@H](Cc1cn(C=O)c2ccccc12)C(=O)N1CCC[C@H]1C(=O)N[C@@H](Cc1ccccc1)C(=O)N[C@@H](Cc1c[nH]cn1)C(=O)NC(CC(C)C)C(O)CC(=O)N[C@H](C(N)=O)C(C)C` (some centres undefined) (Ac-W(For)PFH[X1]V-NH2) as the molecule, how does the IC50 read?
**A.** The IC50 was 0.53 nM.

**Q.** Which IC50 does the source give for `CC(=O)N[C@@H](Cc1cn(C=O)c2ccccc12)C(=O)N1CCC[C@H]1C(=O)N[C@@H](Cc1ccccc1)C(=O)N[C@@H](Cc1cnc[nH]1)C(=O)NC(CC(C)C)C(O)CC(=O)N[C@H](C(=O)N[C@@H](Cc1cn(C=O)c2ccccc12)C(N)=O)C(C)C` (some centres undefined) (Ac-W(For)PFH[X1]VW(For)-NH2) here?
**A.** Its IC50 is 0.38 nM.

**Q.** For `CC[C@H](C)[C@H](NC(=O)CC(O)[C@H](CC(C)C)NC(=O)[C@H](Cc1c[nH]cn1)NC(=O)[C@H](Cc1ccccc1)NC(=O)[C@@H]1CCCN1C(=O)[C@H](Cc1c[nH]c2ccccc12)NC(C)=O)C(N)=O` (some centres undefined) (Ac-WPFH[Sta(3ξ)]I-NH2), which IC50 is on record?
**A.** The IC50 was 1.6 nM.

**Q.** Which IC50 does the source give for `CC[C@H](C)[C@H](NC(=O)C(O)C(CC(C)C)NC(=O)[C@H](Cc1c[nH]cn1)NC(=O)[C@H](Cc1ccccc1)NC(=O)[C@@H]1CCCN1C(=O)[C@H](CCCN=C(N)N)NC(=O)[C@H](CCCN=C(N)N)NC(=O)OCc1ccccc1)C(=O)N[C@@H](Cc1c[nH]cn1)C(=O)N[C@@H](CCCCNC(=O)OC(C)(C)C)C(=O)OC` (some centres undefined) (Cbz-RRPFH[X3]IHK(Boc)-OMe) here?
**A.** Its IC50 is 1 nM.

**Q.** With `CCC(C)[C@H](NC(=O)CC(O)C(CC(C)C)NC(=O)[C@H](Cc1c[nH]cn1)NC(=O)[C@H](Cc1ccccc1)NC(=O)[C@@H]1CCCN1C=O)C(N)=O` (some centres undefined) (For-PFH[X1][Ile(3ξ)]-NH2) as the molecule, how does the IC50 read?
**A.** Its IC50 is 31 nM.

Target: Renin (Sus scrofa)
Assay: In vitro inhibitory activity towards porcine kidney renin

**Q.** For `CC(C)CC(NC(=O)[C@@H](N)Cc1cnc[nH]1)C(O)CC(=O)N[C@@H](CC(C)C)C(=O)N[C@@H](Cc1ccccc1)C(N)=O` (some centres undefined), which IC50 is on record?
**A.** The IC50 was 370000 nM.

**Q.** With `CC(C)CC(NC(=O)[C@H](Cc1c[nH]cn1)NC(=O)[C@H](Cc1ccccc1)NC(=O)[C@@H]1CCCN1)C(O)CC(=O)N[C@@H](CC(C)C)C(=O)N[C@@H](Cc1ccccc1)C(N)=O` (some centres undefined) (H-PFH[X1]LF-NH2) as the molecule, how does the IC50 read?
**A.** Its IC50 is 200 nM.

Reference: ChEMBL document CHEMBL1123947, “Design, structure-activity, and molecular modeling studies of potent renin inhibitory peptides having N-terminal Nin-For-Trp (Ftr): angiotensinogen congeners modified by P1-P1' Phe-Phe, Sta, Leu psi[CH(OH)CH2]Val or leu psi[CH2NH]Val substitutions” (J Med Chem, 1988)
